The values below come from ChEMBL document CHEMBL1687928, “Discovery, optimization, and pharmacological characterization of novel heteroaroylphenylureas antagonists of C-C chemokine ligand 2 function” (J Med Chem, 2011).

Each structure is given as a SMILES string. Activity calls are given as the source filed them. No cut-off for these calls is given here.

In data set [1] the target is T1, CYP1A2 (Homo sapiens, UniProt P05177).
T1 sequence (P05177 whole entry): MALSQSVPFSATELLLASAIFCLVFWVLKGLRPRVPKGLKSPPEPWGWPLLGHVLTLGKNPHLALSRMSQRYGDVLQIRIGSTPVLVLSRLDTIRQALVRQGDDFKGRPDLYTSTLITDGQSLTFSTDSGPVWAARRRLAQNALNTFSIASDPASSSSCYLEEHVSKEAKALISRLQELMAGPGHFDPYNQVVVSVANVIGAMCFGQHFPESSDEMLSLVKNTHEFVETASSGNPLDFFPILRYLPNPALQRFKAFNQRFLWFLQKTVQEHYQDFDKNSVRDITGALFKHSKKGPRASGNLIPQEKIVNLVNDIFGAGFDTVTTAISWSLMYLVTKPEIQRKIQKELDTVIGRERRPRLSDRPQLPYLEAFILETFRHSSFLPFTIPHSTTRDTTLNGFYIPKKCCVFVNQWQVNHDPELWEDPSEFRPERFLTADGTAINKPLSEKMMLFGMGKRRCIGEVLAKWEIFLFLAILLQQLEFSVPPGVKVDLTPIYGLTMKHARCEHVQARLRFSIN
The data set can be described thus: Inhibition of CYP1A2 at 1 uM. It counts as ADME.

Data set [2] concerns the target CYP2C19 (Homo sapiens, UniProt P33261). The data set can be described thus: Inhibition of CYP2C19 at 1 uM. It counts as ADME.
The nature of data set [3]: Volume of distribution at steady state in rat at 5 mg/kg, iv. Also noted: dose 5 mg/kg, route intravenous. The settings on record: in vivo, read-out: Vdss. It counts as ADME, organism-based. In outline:
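Rats, not fasted, received a single intravenous or oral dose.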

The nature of data set [4]: Clearance in rat at 5 mg/kg, iv. Also noted: dose 5 mg/kg, route intravenous. The settings on record: in vivo. It counts as ADME, organism-based.
Data set [5] in a line: Cmax in rat at 5 mg/kg, po. Details: dose 5 mg/kg, route oral. The settings on record: in vivo. It counts as ADME, organism-based.
The test system of data set [6] is Rattus norvegicus. The data set can be described thus: Inhibition of bone resorption in joints of collagen-induced arthritis Lewis rat model at 30 mg/kg, po BID for 28 days. It counts as functional, organism-based. Details: dose 30 mg/kg. Put shortly: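 Female Lewis SPF rats, 6 weeks old (n = 8/group). CIA was induced on day 0 by intradermal injection at the tail base of 900 μg bovine type II collagen in Freund's complete adjuvant, with a 450 μg boost on day 7. Compound in 5% gum arabic was given by gavage b.i.d. for 28 days from day 0. Hind-paw radiographs were taken on day 29 and scored blind from 0 to 4, averaging both legs. Two-tailed t test.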

Data set [7] deals with Rattus norvegicus. The data set is described as follows: Drug uptake in collagen-induced Lewis rat tarasal joints at 2 to 30 mg/kg, po measured 5 hrs after last dosing. It counts as functional, organism-based. Put shortly: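 In the rat collagen-induced arthritis study (oral b.i.d. dosing for 28 days), compound concentration was measured in plasma, tarsal homogenates and thigh-bone marrow. Samples were taken 5 h after the last dose on day 28.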

In data set [8] the test system is Mus musculus. The data set is described as follows: Antiinflammatory activity in complete Freund's adjuvant-induced C57BL/6 mouse assessed as delay in autoimmune encephalomyelitis disease progression at 30 mg/kg, po BID. It counts as functional. In outline: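 MOG33-55 peptide emulsion given subcutaneously to C57BL/6 mice, with intravenous pertussis vaccine (350 ng) right after and again 48 h later. Compound dissolved at 4 mg/mL in 3% aqueous Tween 80 (stored at 4 C), or water as vehicle, given orally b.i.d. from the day of immunization (day 0). Mice monitored daily for disease onset and clinical score (0–5 scale).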

Data set [9] is filed under the species Mus musculus. The data set is described as follows: Antiinflammatory activity in Freund's adjuvant-induced C57BL/6 mouse assessed as decrease in inflammatory cell infiltrates in cerebellum. It counts as functional, organism-based. Put shortly: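 C57BL/6 mice were immunized s.c. with a MOG33-55 peptide emulsion and given pertussis vaccine (350 ng i.v.) right away and again 48 h later. From day 0, compound in 3% aqueous Tween 80 (4 mg/mL) or water was dosed orally b.i.d. Tissue cellular infiltrate was scored 0–5, from few small perivascular/meningeal infiltrates up to very large extensive infiltrate.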

In data set [10] the test system is Mus musculus. The data set can be described thus: Toxicity in ICR mouse at 30 mg/kg, po QD for 14 days. It counts as organism-based. Also noted: dose 30 mg/kg, route oral. The settings on record: in vivo, 336 h. Put shortly:
(§1)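 Repeated-dose study in 6-week-old male ICR mice. Vehicle or 30, 100 or 300 mg/kg was given orally once daily for 14 days. Survival, behavior, body weight and liver enzymes (AST, ALT) were monitored.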

Data set [11] deals with Mus musculus. The data set is described as follows: Toxicity in ICR mouse at 100 mg/kg, po QD for 14 days. It counts as organism-based. Details: dose 100 mg/kg, route oral. The settings on record: in vivo, 336 h. Put shortly:
as §1

The subject of data set [12] is Mus musculus. The data set is described as follows: Toxicity in ICR mouse assessed as vacuolar degeneration in liver at 300 mg/kg, po QD for 14 days. Details: dose 300 mg/kg, route oral. The settings on record: in vivo, 336 h. It counts as organism-based.

CYP2C19, sequence (P33261 whole entry): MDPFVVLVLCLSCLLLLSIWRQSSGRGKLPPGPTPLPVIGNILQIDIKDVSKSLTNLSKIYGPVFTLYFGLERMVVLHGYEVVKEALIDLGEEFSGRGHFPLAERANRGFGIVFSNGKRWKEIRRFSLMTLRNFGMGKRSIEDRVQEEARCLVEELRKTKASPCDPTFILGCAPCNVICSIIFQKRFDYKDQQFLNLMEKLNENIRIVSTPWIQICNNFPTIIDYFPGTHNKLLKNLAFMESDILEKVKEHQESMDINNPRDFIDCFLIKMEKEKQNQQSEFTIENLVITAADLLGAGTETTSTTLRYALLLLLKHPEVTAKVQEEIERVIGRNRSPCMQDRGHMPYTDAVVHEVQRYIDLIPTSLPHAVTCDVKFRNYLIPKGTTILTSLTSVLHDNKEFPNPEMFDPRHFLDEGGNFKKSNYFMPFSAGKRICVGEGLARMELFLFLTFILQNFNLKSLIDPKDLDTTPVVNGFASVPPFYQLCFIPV

Broadly, the inhibition is the change of the read-out against control, counted positive when it falls. Usually clearance stands for a measure of how efficiently the substance is removed, as volume per time. Low readings indicate a low capacity for elimination, high ones a high capacity for elimination. Usually Cmax stands for the highest concentration seen after dosing. As for `Cc1nn(C)c2nc(N(C)CCN(C)C)c(C(=O)NC(=O)Nc3cccc(OC(C)C)c3)cc12.Cl`, the inhibition at 1 µM is -12% in data set [1] and -8% in data set [2]. Moreover, the Vd in data set [3] was found to be 9.9 L/kg. Further, the clearance in [4] was 31.7 mL/min/kg. The compound further yielded a Cmax in data set [5] of 129 ng/mL. For the same compound, the result in data set [6] and in data set [9] was Active. For the same compound, the Drug uptake result in data set [7] was “Active”. In addition, the Activity was 32.7 days in [8], “Non-toxic” in data set [10], “Non-toxic” in [11] and “Toxic” in data set [12].
